Results from different studies.
Lines come from different studies, so protocols differ.
Cell line: NCI-H226
Read-out: cell growth or viability

SMILES	technique	tested at	time	measurement	value
COc1ccc(C(=O)/C=C/c2ccccc2Br)cc1S(N)(=O)=O	SRB	10 µM	–	inhibition	79%
CCCCc1n(Cc2ccc3ccccc3n2)cc[n+]1Cc1ccc2ccccc2n1	SRB	–	–	TGI	13.6 µM
COc1ccc(C(=O)/C=C/c2cc3c(cc2Br)OCO3)cc1S(N)(=O)=O	SRB	10 µM	–	inhibition	87%
CCc1n(Cc2ccc3ccccc3n2)cc[n+]1Cc1ccc2ccccc2n1	SRB	–	–	TGI	30.8 µM
CCCCC/C=C/C(=O)CCc1ccc(O)c(OC)c1	SRB	–	–	IC50	18 µM
O=C1NC(=NCc2cccs2)S/C1=C\c1ccc2ncccc2c1	–	–	–	IC50	> 10 µM
CCCCC[C@H](O)CC(=O)CCc1ccc(O)c(OC)c1	SRB	–	–	IC50	145 µM
COc1ccc(-c2ccc(-c3ccc(C(=N)N)nc3)s2)cc1Cl	SRB	–	–	GI50	1920 nM
Cc1cc(C)n(C(=S)[S][Au][PH](CCCCCC[PH]([Au][S]C(=S)n2nc(C)cc2C)(c2ccccc2)c2ccccc2)(c2ccccc2)c2ccccc2)n1	SRB	–	–	GI50	2520 nM
Cc1n(Cc2ccc3ccccc3n2)cc[n+]1Cc1ccc2ccccc2c1	SRB	–	–	TGI	10.9 µM
COc1ccc(-c2ccc(-c3ccc(C(=N)N)nc3)s2)cc1	SRB	–	–	GI50	1810 nM
COc1ccccc1/C=C/C(=O)c1ccc(OC)c(S(N)(=O)=O)c1	SRB	–	48 h	GI50	4000 nM
c1ccc2cc(Cn3cc[n+](Cc4ccc5ccccc5c4)c3)ccc2c1	SRB	–	–	TGI	14.3 µM
COc1ccc(C(=O)/C=C/c2cccc(Br)c2)cc1S(N)(=O)=O	SRB	10 µM	–	inhibition	83%
COc1cc([C@@H]2c3cc4c(cc3[C@@H](O[C@@H]3O[C@@H]5CO[C@@H](C)O[C@H]5[C@H](O)[C@H]3O)[C@H]3COC(=O)[C@H]23)OCO4)cc(OC)c1O	MTT	–	72 h	IC50	0.39 µM
COc1ccc(C(=O)/C=C/c2ccc3ccccc3c2)cc1S(N)(=O)=O	SRB	–	48 h	GI50	2300 nM
NC(=O)c1cc(Cl)ccc1NC(=O)COc1ccccc1	SRB	–	–	GI50	> 100000 nM
